PPC-1+TRAIL kill = PPC-1 cancer cell killing with TRAIL present | PPC-1 cells + TRAIL, ATPLite viability luminescence | actives 0.41% (n = 220,000) | cell killing (% activity), % at 4 µM or 5 µM;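 active means cell killing above 50% in the first pass at 4 µM, then a duplicate retest at 5 µM averaging 50% or more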;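 further: plate controls were cells with TRAIL plus DMSO for no effect and medium-only wells lacking cells for full effect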
Wee1 stabilizer = human Wee1 degradation inhibition, primary screen; reporter increase, % at 5 µM; actives 1.2% (n = 220,000); AID 1321; HeLa Luc-Wee1K328M stability, luciferase luminescence; 100% = proteasome inhibitor MG132 effect; P30291;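 active means activation above the mean of all tested compounds plus 3 SD, set per screening run, cut at about 8.8% in these data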;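 further: cells exposed to compound for 20 h before luminescence read; 0% = DMSO alone and 100% = MG132 at 30 µM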
FLuc inhib CS = counter-screen for luciferase assay inhibitors: firefly luciferase inhibition. AID 1006. inhibition, % at 10 µM. ATPLite firefly luciferase biochemical luminescence, 10 min. actives 1.5% (n = 200,000);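 active means inhibition above about 50% when tested at 10 µM, limit read from the data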
FLuc stim CS = firefly luciferase counter-screen for stimulation assays. activation factor at 10 µM. ATPlite luciferase biochemical, luminescence, 10 min; 0 = ATP-free wells, 1 = DMSO control. 200,000 tested, under 10 active. P08659;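 active means luciferase activation factor, scaled between plate controls, of at least 2 with compound at 10 µM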
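Assay system: Luciferase/luciferin detection reagent, cell-free biochemical luciferase assay / Also added: ATP substrate / Schedule: 10 min at ambient temperature / Measured by: luminescence measurement of luciferase light output / Benchmarks: low control with PBS replacing ATP, high control enzyme plus ATP without compound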
TRAIL sens C8 = caspase-8 TRAIL sensitization; NB7+C8 cells + TRAIL, ATPlite viability luminescence; inhibition (viability loss, TRAIL sensitization), % at 10 µM; actives 1% (n = 360,000); AID 624354;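 active means compounds causing at least 50% loss of cell viability in the single-dose screen, relative to plate controls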
PKD1 kinase inh = inhibitors of human PKD1 kinase | Q15139 | PKD1 kinase fluorescence polarization assay | inhibition, % (no concentration beside the values) | actives 0.056% (n = 200,000) | AID 797; in the data active means inhibition above about 50%
Target sequence (Q15139 whole entry, looked up): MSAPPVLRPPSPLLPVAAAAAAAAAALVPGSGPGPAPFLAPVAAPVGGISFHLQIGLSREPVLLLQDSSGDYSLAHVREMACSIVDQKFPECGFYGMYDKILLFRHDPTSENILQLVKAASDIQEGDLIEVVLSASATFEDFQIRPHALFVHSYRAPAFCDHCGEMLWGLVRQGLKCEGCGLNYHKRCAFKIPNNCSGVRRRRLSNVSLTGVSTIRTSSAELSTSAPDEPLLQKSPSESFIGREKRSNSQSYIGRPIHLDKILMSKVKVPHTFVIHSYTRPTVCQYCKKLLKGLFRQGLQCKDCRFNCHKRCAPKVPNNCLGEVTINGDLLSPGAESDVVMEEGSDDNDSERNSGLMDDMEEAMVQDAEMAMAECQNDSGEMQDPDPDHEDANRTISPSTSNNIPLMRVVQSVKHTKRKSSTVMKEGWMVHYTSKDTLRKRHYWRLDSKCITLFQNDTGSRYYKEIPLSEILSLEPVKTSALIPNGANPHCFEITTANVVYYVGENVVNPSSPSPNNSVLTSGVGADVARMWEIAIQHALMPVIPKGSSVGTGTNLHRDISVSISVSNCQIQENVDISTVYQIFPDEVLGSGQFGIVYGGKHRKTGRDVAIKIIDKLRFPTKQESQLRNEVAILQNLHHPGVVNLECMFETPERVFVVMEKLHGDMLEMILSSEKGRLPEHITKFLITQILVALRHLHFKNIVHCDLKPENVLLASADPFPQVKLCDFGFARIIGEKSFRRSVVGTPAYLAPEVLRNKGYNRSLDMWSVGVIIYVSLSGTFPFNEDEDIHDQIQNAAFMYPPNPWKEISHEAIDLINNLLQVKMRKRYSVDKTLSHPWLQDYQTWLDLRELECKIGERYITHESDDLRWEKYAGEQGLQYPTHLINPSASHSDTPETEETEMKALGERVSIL
Starred values were filed as active, the others as inactive; x = no result given. Most compounds without a hit are left out; they make up all but 2.2% or so of the library.

SMILES	PPC-1+TRAIL kill	Wee1 stabilizer	FLuc inhib CS	FLuc stim CS	TRAIL sens C8	PKD1 kinase inh
CCCCn1c(/C=N/Nc2nc3ccccc3[nH]2)nc2ccccc21	0	-3	8	0.9	27	-7
O=c1[nH]c2ccccc2c2nc(-c3cccc(S(=O)(=O)N4CCCC4)c3)nn12	19	0	x	x	-14	x
Oc1ccc2oc3c(c2c1C=NCc1ccncc1)CCCC3	6	25*	x	x	11	x
COc1ccc(CC(N)c2csc(NC(=O)c3cc(C(C)(C)C)nn3Cc3ccccc3)n2)cc1 (configuration not stated)	x	x	x	x	50*	x
O=C(Nc1ccc2c(c1)OCO2)c1noc2c1CCCCC2	34	10*	57*	0.4	47	3
Cc1ccc(CSc2nc3ccccc3cc2C=O)cc1	18	10*	-3	1	-20	3
CC1(C)C(c2ccccc2)=NC(c2ccccc2)N1O (configuration not stated)	28	2	-4	1	-10	-6
COc1ccc(-c2cc(C(F)(F)F)n3nc(C(=O)NCCCN4CCOCC4)cc3n2)cc1	1	10*	-8	1.1	x	2
CCCC(C)(C)C(=O)N1CCC1(C)C(=O)NS(=O)(=O)c1ccc(Cl)cc1 (configuration not stated)	x	x	x	x	-27	x
C=CCn1c(COc2cccc(C)c2)nnc1SCC(=O)c1c(N)n(C)c(=O)n(C)c1=O	x	x	x	x	5	x
O=C(Nc1nc2ccccc2n1CCN1CCCCC1)C1CCCCC1	6	-2	-9	1.1	55*	-8
COc1ccc(NC(=O)CCN2C(=O)c3ccccc3C2=O)c(OC)c1	x	x	x	x	-18	x
CCCOc1ccc(-c2nc(N3CCN(C)CC3)c3ccccc3n2)cc1	x	x	x	x	66*	x
Cc1cc(C)n2nc(SCc3nnc(-c4ccccc4Br)o3)nc2n1	-13	1	-3	1	-8	0
Cc1ccc(C)c(NC(=O)c2ccc3ccccc3n2)c1	37	1	56*	0.4	48	-1
O=C(CCN=C1NS(=O)(=O)c2ccccc21)OCc1ccccc1	x	x	x	x	8	x
CCCCC1=C(C(=O)OCC)C(C(=O)OCC)Oc2ccccc21 (configuration not stated)	x	x	x	x	27	x
O=C(O)C1=C[C@H](c2cccs2)C[C@H](OCc2ccc(CO)cc2)O1	-7	x	x	x	-5	x
O=C(N/N=C/c1ccc[nH]1)c1ccc(COc2cccc3cccnc23)cc1	3	1	4	1	63*	2
COc1cc2oc3ccccc3c2cc1N(CC(=O)N(C)C)S(=O)(=O)c1ccccc1	24	2	-9	1.1	-5	4
COC(=O)c1ccc(-c2nc(-c3ccc(Br)o3)no2)cc1	17	-1	9	0.9	7	-8
Nc1nn(-c2cccc(F)n2)cc1-c1ccccc1	25	2	64*	0.4	33	3
C[C@H](CO)N1C[C@H](C)[C@@H](CN(C)C(=O)CCCN(C)C)OCc2cn(nn2)CCCC1=O	x	x	x	x	-15	x
O=C(NCc1cccnc1)C(=O)NCC1OCCCN1S(=O)(=O)c1ccc(F)cc1 (configuration not stated)	x	x	x	x	-10	x
C=CCn1c(SC(C)C(=O)c2c(N)n(C)c(=O)n(C)c2=O)nnc1-c1ccoc1C (configuration not stated)	x	x	x	x	-5	x
SMILES	PPC-1+TRAIL kill	Wee1 stabilizer	FLuc inhib CS	FLuc stim CS	TRAIL sens C8	PKD1 kinase inh
Cc1ccc(Cl)cc1N1CCN(C(=O)c2cc3c(=O)[nH]c4ccccc4c3n2C)CC1	50*	-1	-3	1	48	-12
CCOc1ccc(S(=O)(=O)NN2Cc3ccccc3C2=N)cc1	32	0	-3	1	-2	-6
Cc1ccc(C(=O)O/N=C(\N)Cc2cccs2)c(Cl)c1	x	x	x	x	96*	x
CCOc1ccc(-n2c(=O)c3sccc3n(CC(=O)NCC3CCCO3)c2=O)cc1 (configuration not stated)	x	x	x	x	-10	x
CCOC(=O)C1=C(N)n2c(s/c(=C\c3ccncc3)c2=O)=C(C(=O)OCC)C1c1ccncc1 (configuration not stated)	x	0	-6	1.1	0	-7
CC(NC(=O)c1cc([N+](=O)[O-])cc([N+](=O)[O-])c1)C1CC2CCC1C2 (configuration not stated)	x	x	x	x	8	x
Cc1cccc(NC(=O)c2nc[nH]c2C(=O)NCCCCCNC(=O)OC(C)(C)C)c1	x	x	x	x	33	x
CC(C)c1ccc(/C=N/NC(=O)c2c(Cl)cnn2C)cc1	42	1	93*	0.1	83*	7
Cc1ccc(C(=O)O/N=C(\N)c2ccc(Br)cc2)cc1C	42	0	9	0.9	86*	-5
CCCCSc1nnc(-c2cc3c(C(F)(F)F)nn(C)c3s2)n1C	9	1	-4	1	-10	3
COC(=O)C(C(=O)OC)c1ncccc1NS(=O)(=O)c1ccc(C)cc1	x	x	x	x	4	x
COc1ccccc1OCC(=O)Nc1cc(C(F)(F)F)ccc1-n1cncn1	x	x	x	x	3	x
Cc1cc(C(=O)COC(=O)c2ccc3c(c2)OCO3)c(C)n1CC1CCCO1 (configuration not stated)	32	-3	67*	0.3	1	3
O=C(NC(=S)Nc1ccc(Cl)cn1)c1cccs1	28	2	68*	0.3	72*	-2
O=C(NC(=S)Nc1cccnc1Cl)c1ccco1	4	5	58*	0.4	23	4
CCc1nc2ccc(C(=O)N3CCN(S(=O)(=O)CC)CC3)cn2c1N(CCC(C)C)CCN(C)C	x	x	x	x	-16	x
Fc1ccc(-n2nnc(-c3cccnc3Cl)n2)cc1	35	4	66*	0.3	42	3
C(=N\Nc1cc(N2CCCCC2)ncn1)/c1ccco1	x	x	x	x	39	x
C/C(=N\Nc1cccc2cccnc12)c1ccc(C)cc1	4	7	62*	0.4	30	-7
Cn1c(=O)cc(OCCCC(=O)NCc2ccccn2)c2ccccc21	10	5	-7	1.1	-8	-7
Cc1ccc(NC(=O)/C(C#N)=C/c2cn(CC(=O)NCc3ccco3)c3ccccc23)cc1C	46	-4	-1	1	41	-9
N/C(=N\OC(=O)CCC1CCCC1)c1cccnc1	-4	-1	74*	0.3	3	4
CCCNC1=C(N(C(C)=O)c2cccc(F)c2)C(=O)c2ccccc2C1=O	70*	-5	-5	1	76*	-3
Cc1ccc2nc3ccc(N4CCCCCCC4)nn3c(=O)c2c1	32	-4	62*	0.4	47	-5
COc1cc(CN(C)Cc2cc(=O)oc3cc(C)c(Cl)cc23)ccc1OC(F)F	x	x	x	x	8	x
CCOC(=O)c1sc(NC(=O)Nc2ccccc2Cl)cc1C	63*	3	80*	0.2	77*	9

Assay outcomes as filed in PubChem.
